Laboratory results reported in ChEMBL document CHEMBL4270573, “Novel nicotinoyl pyrazoline derivates bearing N-methyl indole moiety as antitumor agents: Design, synthesis and evaluation” (Eur J Med Chem, 2018).
Activity calls are given as the source filed them. No cut-off for these calls is given here.

Columns and labels:
[1] = test system: Mus musculus; assay: Toxicity in nude mouse xenografted with human HeLa cells assessed as cellular inflammatory infiltration in spleen at 10 to 20 mg/kg, ip after 14 days by hematoxylin and eosin staining based microscopic analysis; format: organism-based; conditions: in vivo, 336 h
[2] = test system: HeLa; assay: Cell cycle arrest in human HeLa cells assessed as accumulation at G2/M phase at 0.040 uM after 24 hrs by propidium iodide staining based flow cytometric analysis (reference value: 17.72%); format: functional
Method in brief: (§1)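 HepG2 and HeLa cells were exposed to 0, 0.020, 0.040, 0.060, 0.080 or 0.10 µM for 6, 12 or 24 h. DNA content was stained with propidium iodide and analysed by flow cytometry to give the percentage of cells in G0/G1, S and G2/M phases; sub-G1 cells were also recorded.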

[3] = test system: HeLa; assay: Cell cycle arrest in human HeLa cells assessed as accumulation at S phase at 0.040 uM after 24 hrs by propidium iodide staining based flow cytometric analysis (reference value: 17.46%); format: functional; method in brief: as §1
[4] = test system: HeLa; assay: Antitumor activity against human HeLa cells xenografted in nude mouse assessed as relative tumor growth inhibition at 10 mg/kg, ip after 14 days (reference value: 59.92%); format: functional; conditions: 336 h, read-out: TGI
[5] = test system: HeLa; assay: Cell cycle arrest in human HeLa cells assessed as accumulation at G2/M phase at 0.020 uM after 24 hrs by propidium iodide staining based flow cytometric analysis (reference value: 17.72%); format: functional; method in brief: as §1
[6] = target: Tubulin (Homo sapiens) (UniProt P68371+Q9H4B7+P0DPH7+P68366+Q13509+Q71U36+P04350+Q3ZCM7+P07437+P68363+Q9BQE3+Q6PEY2+Q13885+Q9BVA1+Q9BUF5); assay: Inhibition of tubulin polymerization in human HepG2 cells assessed as mitotic catastrophe formation at 0.04 to 0.1 uM after 12 hrs by DAPI staining based immunofluorescence confocal laser scanning microscopic analysis; format: cell-based
[7] = test system: HepG2; assay: Induction of apoptosis in human HepG2 cells assessed as viable cells at 0.020 uM after 24 hrs by Annexin V-FITC/propidium iodide staining based flow cytometric analysis (reference value: 94.5%); format: functional; conditions: HepG2, 24 h, read-out: Activity
Method in brief: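 HepG2 and HeLa cells were exposed to 0, 0.02, 0.040, 0.060, 0.080 and 0.10 µM for 6, 12 and 24 h. Cells were double-stained with Annexin V-FITC/PI and read by flow cytometry. Apoptotic rate was the percentage of FITC-positive cells, counting early plus late apoptotic.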

[8] = test system: Mus musculus; assay: Nephrotoxicity in nude mouse xenografted with human HeLa cells assessed as morphological changes in kidney cells at 10 to 20 mg/kg, ip after 14 days by hematoxylin and eosin staining based microscopic analysis; format: toxicity, organism-based; conditions: in vivo, 336 h
[9] = test system: Mus musculus; assay: Toxicity in nude mouse xenografted with human HeLa cells assessed as necrosis in spleen at 10 to 20 mg/kg, ip after 14 days by hematoxylin and eosin staining based microscopic analysis; format: organism-based; conditions: in vivo, 336 h

**Q.** For COc1cccc(C2=NN(C(=O)c3ccc(C)nc3)C(c3cn(C)c4ccc(OC)cc34)C2)c1 (centres undefined), which Activity [1] is on record?
**A.** Non-Toxic

**Q.** And the Activity [2]?
**A.** 27.81%

**Q.** What about the Activity [3] of the same molecule?
**A.** 7.43%

**Q.** What about the inhibition in vivo at 10 mg/kg [4] of the same molecule?
**A.** 47.1%

**Q.** And the Activity [5]?
**A.** 21.23%

**Q.** What about the inhibition [6] of the same molecule?
**A.** Active

**Q.** And the viability at 0.02 µM [7]?
**A.** 92.9%

**Q.** And the Activity [8]?
**A.** Non-Toxic

**Q.** And the Activity [9]?
**A.** Non-Toxic
